# CHOP inh – CHOP inhibition in unfolded protein response; CHO-K1 CHOP-promoter luciferase, tunicamycin-induced, 15-18 h; inhibition, % at 10 µM; hit rate 3.8% among 220,000; AID 2732;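 active = compounds that reduced the stress-induced luciferase reporter signal by more than about 70% of percent inhibition, limit read from the data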
# UPR CHOP act – activators of apoptotic arm of unfolded protein response (CHOP); CHO-CHOP luciferase reporter, UPR activation, luminescence; percent of tunicamycin response over DMSO baseline; activation, % at 10 µM; hit rate 0.34% among 330,000; AID 449763;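 active = at 10 µM dose, activation of 40% or more, normalized to positive control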
#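 Assay system: CHO-CHOP cells, stable luciferase reporter of PERK-eIF2a-CHOP signalling / Buffer or medium: F12 plus 10% serum / Compound dosing: one dose, 10 µM in 0.5% DMSO / Times: 6 h compound treatment, 37 °C / Technique: luciferase luminescence / Read-out: % reporter activation, DMSO baseline versus tunicamycin full activation / Benchmarks: tunicamycin and DMSO controls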
# XBP1 UPR activ – adaptive UPR (XBP1) activation | hit rate 0.33% among 330,000 | CHO-XBP1 luciferase reporter, IRE1-XBP1 UPR activation, luminescence; percent of tunicamycin response, DMSO as zero | AID 463104 | activation, % at 20 µM;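 active = versus positive control, 20 µM dose yields 30% or more activation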
#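 Assay system: IRE1-XBP1 luciferase reporter CHO line. Input: 1000 cells/well. Buffer or medium: F12 with 10% serum. Doses: 20 µM, 1% DMSO. Times: overnight seeding at 37 °C, 6 h compound treatment at 37 °C. Technique: Steady-Glo luciferase glow luminescence, 10 min after reagent addition.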
# FXN GAA850 act – increases GAA850 frataxin promoter reporter activity; HEK293 lucGAA850 FXN promoter luciferase reporter, 24 h; percent of 10 µM SAHA response; activation, % at 6 µM; hit rate 0.56% among 360,000; AID 540364;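 active = activation above the average of all compounds screened plus 3 SD, cutoff fixed separately per campaign, cut at about 7.5% in these data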
# GAA30 FXN cntr – counter-screen for GAA850 frataxin promoter activators: GAA30 promoter activation; shares compounds with FXN GAA850 act; HEK293 lucGAA30 FXN promoter luciferase, 24 h; DMSO = 0%, 5 µM ipriflavone = 100%; activation, % at 6 µM; hit rate 66% among 1,900;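 active = mean activation above the mean of solvent-only control wells plus 3 SD, cut at about 22% in these data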;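 also: counterscreen of GAA850 promoter hits where activity marks nonselective or luminescence artifacts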
# GAA850 confirm – confirmation of GAA850 frataxin (FXN) promoter activators; HEK293 lucGAA850 FXN promoter luciferase reporter, 24 h; 100% = activation by SAHA; shares compounds with FXN GAA850 act; hit rate 86% among 1,900; AID 588351; activation, % at 6 µM;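 active = mean activation above a set limit taken from the primary screen, cut at about 8% in these data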
# Hits are given with their value; . = inactive; / = not tested or not shown. The sample as a whole holds a higher share of hits than the screen did.
SMILES,CHOP inh,UPR CHOP act,XBP1 UPR activ,FXN GAA850 act,GAA30 FXN cntr,GAA850 confirm
[O-][N+]1=c2ccc(Nc3ccccc3)cc2=NC12CCCCC2,.,/,/,10,46,70
COc1ccc(OC)c(/C=N/N(C)c2ccccc2)c1,72,.,.,7.9,127,43
COc1cc(-c2cc(C(=O)NCc3ccco3)c3ccccc3n2)cc(OC)c1OC,/,.,.,.,/,/
CCCN(CC(=O)Nc1ccc(NC(C)=O)cc1)CC(=O)Nc1ccc(F)c(F)c1F,/,.,.,.,/,/
CCCN1C(=O)S/C(=C\c2ccc(N3CCOCC3)o2)C1=O,.,.,.,9.8,95,29
Cc1ccc2ccccc2c1C(O)c1ncc(-c2ccc(C(F)(F)F)cc2)[nH]1 (configuration not stated),/,/,/,.,/,/
CC1(C(=O)NS(=O)(=O)c2ccccc2Cl)CCN1C(=O)Cc1ccc(Cl)cc1Cl (configuration not stated),/,/,/,.,/,/
COc1ccc(CCNC(=O)c2cc(-c3ccco3)on2)cc1OC,.,.,.,13,77,34
COCCNC(=O)C1(C)CCN(C(=O)c2sc(-c3ccccc3)nc2C)C1 (configuration not stated),/,/,/,.,/,/
CC(C)CNC(=O)C1(C)CCCN1C(=O)c1cccnc1 (configuration not stated),/,/,/,.,/,/
CC(C)(C)c1ccc(CC(=O)N2CCC2(C)C(=O)Nc2cccc3cccnc23)cc1 (configuration not stated),/,/,/,.,/,/
CCOC1OC2C(CO)OC(n3cnc4c(N)ncnc43)C2O1 (configuration not stated),.,.,.,11,28,9.2
O=C(NC12CC3CC(CC(C3)C1)C2)OCCNC1CCCCC1,.,.,.,15,23,10
Cn1nc(C(=O)Nc2cccc(C(F)(F)F)c2)ccc1=O,.,.,.,.,/,/
CCOC(=O)CS(=O)(=O)c1nc(-c2ccccc2)cc(C(F)(F)F)n1,/,.,.,11,.,.
COC(=O)c1ccc(NN=Nc2ccc(C)cc2)cc1,.,.,.,7.8,84,31
C[C@H](CO)N1C[C@H](C)[C@H](CN(C)C(=O)N[C@H](C)c2ccccc2)OCc2ccccc2-c2c(n(C)c3ccccc23)C1=O,/,/,/,14.4,.,.
O=[N+]([O-])c1ccccc1Nc1nc(-c2cccnc2)cs1,/,.,.,9.1,87,26
CCNc1nc(CSc2ccccc2)nc2sc(C)c(C)c12,.,.,.,18.4,.,13.5
CN[C@H](C)C(=O)NC[C@H]1O[C@@H](n2cc(C)c(=O)[nH]c2=O)C[C@@H]1O,/,/,/,.,/,/
COc1ccc(-c2nc3ccccc3s2)cc1NC(C)=O,.,.,.,8.4,124,40
OCc1cccc(-c2cnc3c(Nc4cccc(OC(F)(F)C(F)F)c4)nccn23)c1,/,/,/,.,/,/
C[C@@H]1CN([C@H](C)CO)C(=O)CCCn2nncc2CO[C@H]1CN(C)Cc1ccc(O)cc1,/,/,/,.,/,/
COc1ccc(/C=C2\OC(=O)c3c(OC)cccc32)cc1OC,.,.,.,10.5,111.4,45.2
NC(=O)c1cccc(-c2coc3c(C(=O)NCc4ccccc4)cccc23)c1,/,/,/,.,/,/
SMILES,CHOP inh,UPR CHOP act,XBP1 UPR activ,FXN GAA850 act,GAA30 FXN cntr,GAA850 confirm
COc1cc2sc3cc(NCCCN4CCOCC4)ccc3c(=O)c2cc1OC,/,.,.,9.8,114,37
Cc1c(C(=O)Nc2cccnc2Cl)oc2ccccc12,/,.,.,7.8,128,42
O=C(NCCc1ccccc1)C(c1cccs1)N(C(=O)c1csnn1)C1CC1 (configuration not stated),.,.,.,.,/,/
Cc1ccc2ccccc2c1C(O)c1ncc(-c2cccc(F)c2)[nH]1 (configuration not stated),/,/,/,.,/,/
C=CCn1c(SC(C)C(=O)NCCC2=CCCCC2)nc2ccccc2c1=O (configuration not stated),.,.,.,10,.,9.5
Clc1ccccc1OCCn1cnc2ccccc21,.,.,.,9.2,41.0,23.8
N#Cc1nc(-c2ccccc2Cl)oc1N1CCCCC1,.,.,.,8.7,56,26
O=C(CNC(=O)C(c1ccccc1)c1ccccc1)N/N=C/c1cccnc1,.,.,.,.,/,/
O=C1C=CC(=O)N1c1ccccc1N1C(=O)C=CC1=O,/,/,/,8.7,.,.
O=C(CSc1nc2ccccc2c(=O)[nH]1)c1ccccc1,.,.,.,.,/,/
CC(=O)CSc1nnc2c3ccccc3nc(C(C)(C)C)n12,.,.,.,.,/,/
Cc1ccc(C(O)c2ncc(-c3cccc4ccccc34)[nH]2)cc1F (configuration not stated),/,/,/,.,/,/
Cc1cc(C)cc(-n2c(SC(C)C(=O)NCc3ccc4c(c3)OCO4)nc3ccccc3c2=O)c1 (configuration not stated),.,.,.,8.7,24,8.2
CCOC(=O)c1cccc(NC(=O)Nc2ccc(OCC)cc2)c1,.,.,.,.,/,/
CCOC(=O)C(C)Oc1cccc2c(=O)n(CC(=O)Nc3ccc4c(c3)OCCO4)ccc12 (configuration not stated),.,.,.,11,.,.
CC[C@@]12C(=O)N(c3cccc(Br)c3)C(=O)N1[C@H](c1ccc(F)cc1)[C@@H]1C(=O)N(C3CCCCC3)C(=O)[C@@H]12,/,.,.,8.4,.,12
CC(NC(=O)c1cc(S(=O)(=O)N(C)C)ccc1N1CCCC1)C1CC2CCC1C2 (configuration not stated),.,.,.,11,31,13
C=CCOC(=O)C1=C(C)NC(SCC(=O)N(CC)CC)=C(C#N)C1c1ccco1 (configuration not stated),/,.,.,.,/,/
COc1ccc(C(=O)Oc2cccc(Nc3ncnc4ccccc34)c2)cc1OC,.,.,.,.,/,/
CCN(CC(O)CON=C1c2ccccc2-c2ccccc21)S(=O)(=O)c1ccc(C)cc1 (configuration not stated),.,.,.,7.6,.,15
CCOC(=O)c1cc2c(ccn2C)n1CC(=O)N1CCN(c2ccc(F)cc2)CC1,.,.,.,.,/,/
CNc1cncc(-c2cccc(C(=O)NC3CC3)c2)n1,/,/,/,.,/,/
COc1ccc(/C(C)=N/Nc2ccc(C(=O)O)cc2)cc1OC,.,.,.,8.5,93,32
O=C(Nc1ccc(Br)cn1)c1cccc(-c2cc3ccccc3oc2=O)c1,.,/,/,9.4,117.8,32.9
CCCCNC(=S)N(C)/N=C/c1c(F)c(F)c(F)c(F)c1F,.,.,.,.,/,/
SMILES,CHOP inh,UPR CHOP act,XBP1 UPR activ,FXN GAA850 act,GAA30 FXN cntr,GAA850 confirm
Cn1c(=O)[nH]c(=O)c2c1nc(CN1CCN(c3ccc(F)cc3)CC1)n2CCc1ccccc1,.,.,.,.,/,/
COc1cc(/C=C2\Oc3cc(O)ccc3C2=O)ccc1O,.,.,.,8.3,93.7,37.9
O=C(Cn1c(=O)oc2cc(S(=O)(=O)N3CCCCCC3)ccc21)NC1CCCCCCC1,.,.,.,15.7,.,15.7
CCOC(=O)c1cc(C)n(-c2ccc(Cl)cc2)c1C,.,.,.,.,/,/
COc1ccc(S(=O)(=O)N(C)C[C@H]2OCc3cnnn3CCCC(=O)N([C@@H](C)CO)C[C@H]2C)cc1,/,/,/,.,/,/
CC(C)C1C(=O)N(Cc2cn(Cc3ccco3)nn2)CCS(=O)(=O)N1Cc1ccc(-c2ccc(Cl)c(Cl)c2)cc1 (configuration not stated),/,/,/,.,/,/

# Screens deposited in PubChem BioAssay by several laboratories.
